The target of assay [1] is T1, Excitatory amino acid transporter 1 (Homo sapiens, UniProt P43003). The experiment in a line: Inhibition of human EAAT1 assessed as [3H]Asp uptake.
In assay [2] the target is Metabotropic glutamate receptor 3 (Rattus norvegicus) (UniProt P31422). In words: Agonist activity at mGlu3 receptor (rat) assessed as IP1 accumulation preincubated with 3 uM LY341495 for 20 mins followed by addition of 1 mM of compound by IP-One functional assay.
For assay [3], the target named is Metabotropic glutamate receptor 6 (Rattus norvegicus, UniProt P35349). In words: Agonist activity at rat mGlu6 receptor expressed in HEK293 cells assessed as IP1 accumulation by IP-One functional assay. The assay is classed as cell-based. In outline: (§1)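 HEK293 cells were transiently electroporated with the rat receptor plus a chimeric Gi/Gq protein for PLC coupling and EAAC1. Medium was replaced by Glutamax at least 2 h before agonist. IP1 accumulation was measured by HTRF 24 h post-transfection, at least in duplicate. EC50 ± SEM came from n = 4−6 experiments.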

In assay [4] the target is T1, Excitatory amino acid transporter 1. In words: Substrate activity at human EAAT1 assessed as [3H]Asp uptake measured up to 300 uM.
Assay [5] addresses T2, Excitatory amino acid transporter 2 (Homo sapiens, UniProt P43004). The experiment in a line: Substrate activity at human EAAT2 assessed as [3H]Asp uptake measured up to 300 uM.
For assay [6], the target named is T3, Metabotropic glutamate receptor 3 (Rattus norvegicus, UniProt P31422). In words: Agonist activity at rat mGlu3 receptor by FRET based mGlu sensor assay. In outline:
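Receptor carried an N-terminal SNAP-tag and was transfected into HEK293 cells. At 24 h, surface receptors were labelled for 1 h with 100 nM SNAP-Lumi4-Tb (donor) and 60 nM SNAP Green (acceptor), washed three times, then drug was added. Time-resolved FRET was recorded at 520 nm, at least in duplicate. EC50 ± SEM came from n = 4−6 experiments.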

Assay [7] concerns the target T2, Excitatory amino acid transporter 2. The experiment in a line: Inhibition of human EAAT2 assessed as [3H]Asp uptake.
Assay [8] addresses Metabotropic glutamate receptor 8 (Rattus norvegicus, UniProt P70579). The experiment in a line: Agonist activity at rat mGlu8 receptor expressed in HEK293 cells assessed as IP1 accumulation by IP-One functional assay. The assay is classed as cell-based. In outline: as §1
Assay [9] is described as follows: Displacement of [3H]KA from rat synaptosome KA receptor after 60 mins by microplate scintillation counter analysis. (In a radioligand displacement assay an active substance lowers the binding of a labelled ligand.)
Assay [10] has as its target Metabotropic glutamate receptor 2 (Homo sapiens) (UniProt Q14416). The experiment in a line: Agonist activity at mGlu2 receptor (unknown origin) assessed as IP1 accumulation preincubated with 3 uM LY341495 for 20 mins followed by addition of 1 mM of compound by IP-One functional assay. In short, it runs like this: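 Single-dose test in HEK293 cells cotransfected with rat receptor, chimeric Gi/Gq and EAAC1. Cells were pretreated with 3 μM LY341495 for 20 min at 37 °C, washed twice, then stimulated with 1 mM compound. IP1 was read by HTRF 24 h post-transfection. Comparison was against vehicle by one-way ANOVA with Dunnett's test.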

The nature of assay [11]: Displacement of [3H]AMPA from rat synaptosome AMPA receptor after 30 mins by microplate scintillation counter analysis.
The target of assay [12] is T4, Metabotropic glutamate receptor 2 (Rattus norvegicus, UniProt P31421). In words: Agonist activity at rat mGlu2 receptor expressed in HEK293 cells assessed as IP1 accumulation by IP-One functional assay. The assay is classed as cell-based. In outline:
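HEK293 cells were transiently electroporated with the rat receptor plus a chimeric Gi/Gq protein for PLC coupling and EAAC1. Medium was replaced by Glutamax at least 2 h before agonist. IP1 accumulation was measured by HTRF 24 h post-transfection, at least in duplicate.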

Assay [13] deals with T5, Metabotropic glutamate receptor 5 (Rattus norvegicus, UniProt P31424). In words: Agonist activity at rat mGlu5 receptor expressed in HEK293 cells assessed as IP1 accumulation by IP-One functional assay. The assay is classed as cell-based.
Assay [14] addresses Metabotropic glutamate receptor 7 (Rattus norvegicus, UniProt P35400). In words: Agonist activity at rat mGlu7 receptor expressed in HEK293 cells assessed as IP1 accumulation by IP-One functional assay. The assay is classed as cell-based. In short, it runs like this:
as §1

The target in assay [15] is T4, Metabotropic glutamate receptor 2. In words: Agonist activity at rat mGlu2 receptor by FRET based mGlu sensor assay. In outline: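 Receptor carried an N-terminal SNAP-tag and was transfected into HEK293 cells. At 24 h, surface receptors were labelled for 1 h with 100 nM SNAP-Lumi4-Tb (donor) and 60 nM SNAP Green (acceptor), washed three times, then drug was added. Time-resolved FRET was recorded at 520 nm, at least in duplicate.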

Assay [16] deals with T6, Metabotropic glutamate receptor 1 (Rattus norvegicus, UniProt P23385). The experiment in a line: Agonist activity at rat mGlu1 receptor expressed in HEK293 cells assessed as IP1 accumulation by IP-One functional assay. The assay is classed as cell-based. In short, it runs like this: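 Rat group I receptor transiently electroporated into HEK293 with the EAAC1 glutamate transporter; medium switched to Glutamax at least 2 h before stimulation. IP1 was read by HTRF (IP-One kit) 24 h after transfection. Runs were at least in duplicate, with EC50 ± SEM from n = 4−6 experiments.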

The target of assay [17] is T7, Excitatory amino acid transporter 3 (Homo sapiens, UniProt P43005).
T7 sequence (P43005 whole entry): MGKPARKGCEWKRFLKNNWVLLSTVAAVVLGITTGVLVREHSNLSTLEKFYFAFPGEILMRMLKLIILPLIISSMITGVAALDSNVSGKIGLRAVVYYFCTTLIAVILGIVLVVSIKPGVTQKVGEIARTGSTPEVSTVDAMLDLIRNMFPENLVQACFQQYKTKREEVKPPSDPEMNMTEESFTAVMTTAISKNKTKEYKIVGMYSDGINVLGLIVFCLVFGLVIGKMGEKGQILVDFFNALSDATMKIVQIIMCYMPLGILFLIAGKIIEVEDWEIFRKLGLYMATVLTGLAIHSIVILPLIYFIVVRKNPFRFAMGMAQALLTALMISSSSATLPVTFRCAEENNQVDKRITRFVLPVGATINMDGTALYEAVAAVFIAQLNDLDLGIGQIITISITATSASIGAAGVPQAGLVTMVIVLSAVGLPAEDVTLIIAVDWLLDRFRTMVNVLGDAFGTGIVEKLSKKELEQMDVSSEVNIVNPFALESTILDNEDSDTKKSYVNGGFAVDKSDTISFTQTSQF
The experiment in a line: Inhibition of human EAAT3 assessed as [3H]Asp uptake.

Assay [18] has as its target T8, Metabotropic glutamate receptor 4 (Rattus norvegicus, UniProt P31423). In words: Agonist activity at rat mGlu4 receptor expressed in HEK293 cells assessed as IP1 accumulation by IP-One functional assay. The assay is classed as cell-based. In outline:
as §1

Assay [19] has as its target Glutamate NMDA receptor. The experiment in a line: Displacement of [3H]CGP from rat synaptosome NMDA receptor after 60 mins by microplate scintillation counter analysis. The assay is classed as protein-complex assay.
Assay [20] addresses T5, Metabotropic glutamate receptor 5. The experiment in a line: Agonist activity at rat mGlu5 receptor expressed in HEK293 cells by intracellular Ca2+ mobilization assay. The assay is classed as functional, cell-based.
Assay [21] addresses T8, Metabotropic glutamate receptor 4. In words: Agonist activity at rat mGlu4 receptor expressed in HEK293 cells assessed as inhibition of forskolin stimulated cAMP production. The assay is classed as functional, cell-based. (In general: Changes in cAMP serve as a functional read-out for many G protein-coupled receptors.)
The target in assay [22] is T3, Metabotropic glutamate receptor 3. The experiment in a line: Agonist activity at rat mGlu3 receptor expressed in HEK293 cells by [35S]GTP-gamma binding assay. The assay is classed as cell-based.
The target of assay [23] is T4, Metabotropic glutamate receptor 2. The experiment in a line: Agonist activity at rat mGlu2 receptor expressed in HEK293 cells by [35S]GTP-gamma binding assay. The assay is classed as cell-based.
In assay [24] the target is T6, Metabotropic glutamate receptor 1. In words: Agonist activity at rat mGlu1 receptor expressed in HEK293 cells by intracellular Ca2+ mobilization assay. The assay is classed as functional, cell-based. In general terms: Calcium assays in cells follow changes in intracellular calcium, usually with a dye or a luminescent sensor.
Assay [25] addresses Metabotropic glutamate receptor 7 (Homo sapiens, UniProt Q14831). The experiment in a line: Agonist activity at human mGlu7 receptor expressed in HEK293 assessed as inhibition of forskolin stimulated cAMP production. The assay is classed as functional, cell-based.

The values below come from ChEMBL document CHEMBL3784960, “New 4-Functionalized Glutamate Analogues Are Selective Agonists at Metabotropic Glutamate Receptor Subtype 2 or Selective Agonists at Metabotropic Glutamate Receptor Group III” (J Med Chem, 2016).

Broadly, the IC50 is the concentration that inhibits the measured activity by half. The term Ki denotes a measure of affinity in units of concentration, obtained from inhibition or displacement. A high value points to weaker binding.

Activity calls are given as the source filed them. The calls are words filed in the database; no cut-off is given here.

Chain of Metabotropic glutamate receptor 2 (Homo sapiens) (Q14416 19-872 limits assumed): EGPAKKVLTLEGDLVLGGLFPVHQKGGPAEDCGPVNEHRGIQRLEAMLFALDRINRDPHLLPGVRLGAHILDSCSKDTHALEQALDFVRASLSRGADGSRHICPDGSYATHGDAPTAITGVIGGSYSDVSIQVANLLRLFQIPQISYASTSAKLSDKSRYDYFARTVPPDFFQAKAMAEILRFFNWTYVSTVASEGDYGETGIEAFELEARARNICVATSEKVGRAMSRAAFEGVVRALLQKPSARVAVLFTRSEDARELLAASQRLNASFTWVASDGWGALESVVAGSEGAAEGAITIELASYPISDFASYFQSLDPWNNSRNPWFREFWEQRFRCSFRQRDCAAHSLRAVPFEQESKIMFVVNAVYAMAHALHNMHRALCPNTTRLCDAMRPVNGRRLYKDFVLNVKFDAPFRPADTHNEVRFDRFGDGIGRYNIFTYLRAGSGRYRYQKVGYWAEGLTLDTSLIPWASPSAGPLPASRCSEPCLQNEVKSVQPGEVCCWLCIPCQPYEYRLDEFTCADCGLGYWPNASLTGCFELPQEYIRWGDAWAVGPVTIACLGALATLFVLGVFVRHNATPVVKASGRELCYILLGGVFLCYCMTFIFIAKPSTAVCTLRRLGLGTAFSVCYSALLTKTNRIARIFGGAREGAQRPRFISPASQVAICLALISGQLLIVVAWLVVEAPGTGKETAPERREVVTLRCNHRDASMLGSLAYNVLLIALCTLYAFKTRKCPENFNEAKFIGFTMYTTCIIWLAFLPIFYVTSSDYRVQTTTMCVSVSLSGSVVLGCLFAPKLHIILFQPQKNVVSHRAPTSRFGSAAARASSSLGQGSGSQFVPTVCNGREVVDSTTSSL
Chain of Metabotropic glutamate receptor 8 (P70579 whole entry): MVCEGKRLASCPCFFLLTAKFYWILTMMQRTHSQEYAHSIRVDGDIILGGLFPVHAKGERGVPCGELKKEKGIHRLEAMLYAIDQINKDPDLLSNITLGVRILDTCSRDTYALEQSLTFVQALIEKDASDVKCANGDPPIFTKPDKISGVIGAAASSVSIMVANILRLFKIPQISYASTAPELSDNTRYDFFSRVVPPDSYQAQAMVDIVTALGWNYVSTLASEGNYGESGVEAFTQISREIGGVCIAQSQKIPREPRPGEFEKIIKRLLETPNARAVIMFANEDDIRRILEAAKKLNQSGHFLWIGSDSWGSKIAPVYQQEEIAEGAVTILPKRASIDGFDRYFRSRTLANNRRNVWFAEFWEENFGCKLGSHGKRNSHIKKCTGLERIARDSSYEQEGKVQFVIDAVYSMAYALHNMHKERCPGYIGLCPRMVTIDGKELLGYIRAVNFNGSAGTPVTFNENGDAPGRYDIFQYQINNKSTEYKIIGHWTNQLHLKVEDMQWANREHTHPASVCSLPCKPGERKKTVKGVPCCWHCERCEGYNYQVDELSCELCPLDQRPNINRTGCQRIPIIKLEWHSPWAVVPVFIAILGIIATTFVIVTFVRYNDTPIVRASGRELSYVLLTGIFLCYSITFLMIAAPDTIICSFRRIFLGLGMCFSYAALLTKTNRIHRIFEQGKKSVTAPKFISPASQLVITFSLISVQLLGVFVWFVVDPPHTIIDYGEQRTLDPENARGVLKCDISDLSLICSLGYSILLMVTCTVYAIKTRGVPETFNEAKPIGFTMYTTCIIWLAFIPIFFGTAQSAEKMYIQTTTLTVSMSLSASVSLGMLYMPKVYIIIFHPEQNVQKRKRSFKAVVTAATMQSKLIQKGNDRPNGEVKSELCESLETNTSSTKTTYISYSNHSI
Chain of Metabotropic glutamate receptor 3 (Rattus norvegicus) (P31422 whole entry, looked up): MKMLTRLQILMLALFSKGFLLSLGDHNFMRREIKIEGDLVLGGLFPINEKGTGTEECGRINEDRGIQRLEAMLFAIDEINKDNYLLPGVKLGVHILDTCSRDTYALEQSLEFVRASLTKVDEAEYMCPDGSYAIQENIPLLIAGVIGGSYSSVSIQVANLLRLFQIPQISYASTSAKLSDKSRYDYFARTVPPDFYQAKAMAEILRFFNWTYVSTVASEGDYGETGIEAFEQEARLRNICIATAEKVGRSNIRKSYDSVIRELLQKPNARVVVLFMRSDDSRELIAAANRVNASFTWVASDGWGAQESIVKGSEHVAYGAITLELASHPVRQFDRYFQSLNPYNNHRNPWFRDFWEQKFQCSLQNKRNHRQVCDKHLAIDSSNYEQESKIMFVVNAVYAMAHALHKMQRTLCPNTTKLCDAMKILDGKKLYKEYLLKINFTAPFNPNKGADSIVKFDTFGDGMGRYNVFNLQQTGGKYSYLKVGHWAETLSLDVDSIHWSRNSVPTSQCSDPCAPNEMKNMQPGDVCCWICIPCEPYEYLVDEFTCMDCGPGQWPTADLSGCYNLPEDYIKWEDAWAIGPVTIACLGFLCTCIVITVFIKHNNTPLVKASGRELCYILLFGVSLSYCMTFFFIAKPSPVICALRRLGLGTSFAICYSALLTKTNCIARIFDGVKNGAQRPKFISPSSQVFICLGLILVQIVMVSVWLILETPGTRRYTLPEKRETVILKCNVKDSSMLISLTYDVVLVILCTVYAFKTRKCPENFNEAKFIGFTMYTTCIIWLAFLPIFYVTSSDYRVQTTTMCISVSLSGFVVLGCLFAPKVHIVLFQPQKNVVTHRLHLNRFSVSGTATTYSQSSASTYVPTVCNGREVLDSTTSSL
T3 sequence (P31422 whole entry): as the sequence (P31422 whole entry, looked up) above
Chain of Metabotropic glutamate receptor 7 (Rattus norvegicus, UniProt P35400) (P35400 whole entry): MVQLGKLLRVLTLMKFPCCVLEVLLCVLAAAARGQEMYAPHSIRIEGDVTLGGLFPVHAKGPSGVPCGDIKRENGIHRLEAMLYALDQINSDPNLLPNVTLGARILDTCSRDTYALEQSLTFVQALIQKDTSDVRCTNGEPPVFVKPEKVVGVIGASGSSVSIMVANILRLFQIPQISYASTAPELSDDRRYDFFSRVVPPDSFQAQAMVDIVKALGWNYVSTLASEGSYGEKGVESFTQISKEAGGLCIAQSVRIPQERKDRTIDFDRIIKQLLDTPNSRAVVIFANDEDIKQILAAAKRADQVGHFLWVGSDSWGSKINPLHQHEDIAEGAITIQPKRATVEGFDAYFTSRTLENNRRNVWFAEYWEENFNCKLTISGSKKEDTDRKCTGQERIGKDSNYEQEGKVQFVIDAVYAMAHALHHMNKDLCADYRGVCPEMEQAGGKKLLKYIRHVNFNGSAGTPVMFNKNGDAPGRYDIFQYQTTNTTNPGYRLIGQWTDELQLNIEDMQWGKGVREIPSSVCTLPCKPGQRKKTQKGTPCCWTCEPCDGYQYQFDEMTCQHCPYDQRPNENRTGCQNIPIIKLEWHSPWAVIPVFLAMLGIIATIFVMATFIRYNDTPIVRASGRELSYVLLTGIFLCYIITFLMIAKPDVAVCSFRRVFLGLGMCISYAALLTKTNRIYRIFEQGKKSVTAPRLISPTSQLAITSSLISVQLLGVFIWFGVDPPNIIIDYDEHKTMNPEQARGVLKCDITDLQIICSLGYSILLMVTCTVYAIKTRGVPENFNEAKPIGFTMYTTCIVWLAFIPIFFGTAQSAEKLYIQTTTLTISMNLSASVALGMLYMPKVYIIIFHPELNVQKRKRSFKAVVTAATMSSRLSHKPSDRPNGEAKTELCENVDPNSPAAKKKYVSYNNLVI
T1 sequence (P43003 whole entry): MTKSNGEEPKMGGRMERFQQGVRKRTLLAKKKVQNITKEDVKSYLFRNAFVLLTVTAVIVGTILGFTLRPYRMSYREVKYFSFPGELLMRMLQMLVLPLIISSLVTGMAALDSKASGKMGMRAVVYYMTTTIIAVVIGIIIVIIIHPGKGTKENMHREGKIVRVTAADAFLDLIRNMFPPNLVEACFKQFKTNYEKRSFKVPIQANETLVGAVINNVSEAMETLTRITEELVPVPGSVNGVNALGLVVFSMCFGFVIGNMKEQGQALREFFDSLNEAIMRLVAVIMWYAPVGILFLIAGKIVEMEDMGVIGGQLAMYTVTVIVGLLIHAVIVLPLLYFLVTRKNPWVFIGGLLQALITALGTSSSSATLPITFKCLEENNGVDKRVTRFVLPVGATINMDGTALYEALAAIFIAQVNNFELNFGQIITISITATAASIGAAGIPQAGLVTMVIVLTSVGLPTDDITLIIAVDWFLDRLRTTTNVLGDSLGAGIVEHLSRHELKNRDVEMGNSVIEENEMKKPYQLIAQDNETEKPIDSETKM
T8 sequence (P31423 whole entry): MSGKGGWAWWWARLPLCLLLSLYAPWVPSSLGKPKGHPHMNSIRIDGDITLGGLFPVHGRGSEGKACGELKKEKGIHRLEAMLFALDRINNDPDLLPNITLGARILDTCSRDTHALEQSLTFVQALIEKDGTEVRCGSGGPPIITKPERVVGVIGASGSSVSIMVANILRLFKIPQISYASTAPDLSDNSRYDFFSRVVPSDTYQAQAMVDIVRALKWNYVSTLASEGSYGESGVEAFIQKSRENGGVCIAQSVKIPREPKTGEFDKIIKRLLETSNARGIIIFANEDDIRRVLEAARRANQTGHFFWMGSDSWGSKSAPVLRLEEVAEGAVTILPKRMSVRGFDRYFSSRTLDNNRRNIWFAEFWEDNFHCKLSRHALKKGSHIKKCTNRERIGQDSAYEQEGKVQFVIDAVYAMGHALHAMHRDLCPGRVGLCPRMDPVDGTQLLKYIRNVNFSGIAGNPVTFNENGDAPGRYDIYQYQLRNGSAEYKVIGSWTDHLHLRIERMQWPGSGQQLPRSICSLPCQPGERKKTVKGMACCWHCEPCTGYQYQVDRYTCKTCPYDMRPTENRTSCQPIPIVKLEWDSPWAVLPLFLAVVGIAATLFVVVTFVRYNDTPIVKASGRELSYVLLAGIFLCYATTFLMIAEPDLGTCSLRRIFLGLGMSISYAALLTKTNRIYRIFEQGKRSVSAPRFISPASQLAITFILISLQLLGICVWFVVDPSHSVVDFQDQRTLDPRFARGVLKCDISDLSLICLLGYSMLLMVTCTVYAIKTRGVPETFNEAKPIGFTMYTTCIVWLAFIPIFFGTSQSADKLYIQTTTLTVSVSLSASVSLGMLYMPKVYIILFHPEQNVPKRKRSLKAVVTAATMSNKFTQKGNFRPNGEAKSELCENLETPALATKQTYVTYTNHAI
Chain of Metabotropic glutamate receptor 7 (Homo sapiens, UniProt Q14831) (Q14831 whole entry): as the sequence (P35400 whole entry) above, with G5R, V27A, H454N, T488S, S520A, N578D counted along it

Turning to `N[C@@H](C[C@]1(C(=O)O)C[C@H]1C(=O)O)C(=O)O`, the IC50 in [1] is greater than 300 µM; in assay [7], greater than 300 µM; in assay [9] it was greater than 100 µM; in assay [11], greater than 100 µM; in assay [17], greater than 300 µM. Further, the result in assay [2], in assay [4] and in assay [5] was inactive. Besides, the EC50 was 0.49 µM in [3]; greater than 1000 µM in assay [6]; 0.68 µM in assay [8]; 145 µM in assay [12]; greater than 1000 µM in assay [13]; 120 µM in [14]. The results for the EC50 in [15], in assay [16] and in assay [18] were greater than 1000 µM, greater than 1000 µM and 0.13 µM, respectively. The outcome in assay [10] was Active. For the same compound, the Ki in [19] is 13 µM.

With `N[C@@H](C[C@]1(C(=O)O)C[C@@H]1C(=O)O)C(=O)O`, the IC50 is greater than 300 µM in assay [1]; greater than 300 µM in assay [7]; greater than 100 µM in [9]; greater than 100 µM in assay [11]; greater than 300 µM in assay [17]. Further, the result in assay [2], in assay [4] and in [5] was inactive. Besides, the EC50 in assay [3] is greater than 1000 µM; in assay [6], greater than 1000 µM; in assay [8], greater than 1000 µM; in assay [12] it was 33.7 µM; in assay [13], greater than 1000 µM; in assay [14] it was greater than 1000 µM. Besides, the EC50 in assay [15] is 119 µM; in assay [16], greater than 1000 µM; in assay [18], greater than 1000 µM. Besides, in [10], the result was Active. Besides, the Ki in [19] is greater than 100 µM.

In the case of `N[C@@H](C[C@@H](CCC(=O)O)C(=O)O)C(=O)O`, the IC50 in [1] is greater than 300 µM; in [7], greater than 300 µM; in assay [9] it was greater than 100 µM; in assay [11] it was greater than 100 µM; in assay [17], greater than 300 µM. Moreover, the outcome in [2], in [4] and in assay [5] was inactive. In addition, the EC50 in [3] is greater than 1000 µM; in [20] it was greater than 1000 µM; in assay [6], greater than 1000 µM; in assay [8] it was greater than 1000 µM; in assay [21], greater than 1000 µM; in assay [12], 34.2 µM. Further, the EC50 in assay [13] was greater than 1000 µM; in assay [22], 348 µM; in assay [23] (read-out: EC50) it was 1.63 µM; in assay [23] (read-out: pEC50 (converted)), 1.66 µM; in [14] it was greater than 1000 µM; in assay [15] it was 120 µM. Moreover, the EC50 in [16] was greater than 1000 µM; in assay [24], greater than 1000 µM; in assay [25] it was greater than 1000 µM; in assay [18], no less than 100 µM. The result in assay [10] was Active.
